# This is one part of a sample in which hits are shown more often than they occur.
# Lung fibro prol: blocks proliferation of human lung fibroblasts. AID 719. viability, % at 10 µM. LL 47 human lung fibroblast viability, ATP luminescence; active compounds read low. hit rate 1.1% among 85,000;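 active = viability at or below 50% in the single dose screen; inactive = viability above 50%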;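 also: compound exposure lasted 72 h before the ATP readout; 100% = median luminescence of untreated cell-only wells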
#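 Material: Human LL 47 lung fibroblast cells | Input: 1,150 cells/well | Buffer or medium: IMEM plus 15% FBS | Compound dosing: 0.1% DMSO in all compound wells | Times: Overnight cell rest, 72 h compound treatment at 37 °C | Signal: CellTiter-Glo luminescence measuring cellular ATP | Measure: % viability versus median cells-only luminescence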
# H69AR inhibit: blocks growth of human H69AR lung tumor cells | AID 598 | hit rate 6% among 85,000 | viability, % at 10 µM | H69AR lung tumor viability, ATP luminescence, 72 h; active compounds read low;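 active = viability at or below 40%; inactive = viability above 40%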;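 also: multidrug resistant small cell line overexpressing MRP-1 efflux transporter; 100% = mean luminescence of untreated control wells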
# HCT116 PTEN-null: growth suppressors of cells with PTEN tumor suppressor deletion. viability, % at 10 µM. HCT116 PTEN-null viability, CellTiter-Glo, 60 h; active compounds read low. hit rate 1.2% among 140,000. AID 827;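 active = viability at or below a set limit, 4 SD under the median of all tested compounds, cut at about 3.7% in these data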;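 also: PTEN knockout HCT116 line with beta catenin targeted HCT116 as companion control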
# HUVEC inhibit: blocks proliferation of human endothelial cells; HUVEC proliferation, CellTiter-Glo luminescence, 72 h; active compounds read low; hit rate 1.1% among 86,000; AID 648; viability, % at 10 µM (by protocol);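 active = viability at or below 30%; inactive = viability above 30%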;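 also: 100% = median luminescence of DMSO-only cell control wells on each plate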
# Calb biofilm kill: kills Candida albicans biofilms. C. albicans biofilm + clotrimazole, Alamar Blue. inhibition, % at 6 µM. hit rate 0.14% among 85,000. AID 834;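 active = inhibition above 20%; inactive = inhibition below 20%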;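 also: preformed 24 hr biofilms exposed to compound for 48 hr; 0% = biofilm without compound and 100% = blank killed by clotrimazole plus chlorhexidine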
# HCT116 bCat-KO: beta-catenin-lacking colon tumor cell growth suppression; HCT116 beta-catenin knockout viability, CellTiter-Glo, 60 h; active compounds read low; viability, % at 10 µM; hit rate 1.5% among 140,000;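 active = viability at or under a set limit, the compound median less 4 SD, cut at about 6% in these data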;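 also: 0% = Hyamine 1622 control at 20 µM and 100% = untreated cell control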
# The depositor's hits bear a star; . = no result given.
SMILES,Lung fibro prol,H69AR inhibit,HCT116 PTEN-null,HUVEC inhibit,Calb biofilm kill,HCT116 bCat-KO
COc1ccccc1-c1nnc(Sc2nc([N+](=O)[O-])nn2C)o1,64,2.8*,2.4*,59,-6,2.1*
O=c1c(/C=C(\O)c2ccccc2)nc2ccccc2n1-c1ccccc1,104,39*,77,112,-3,85
CCN(CC)S(=O)(=O)c1ccc(NC(=O)C2c3ccccc3Oc3ccccc32)cc1,.,.,70,.,.,78
O=C1C(Cl)=C(N2CCOCC2)C(=O)N1c1cccc(Cl)c1,.,0.8*,63,102,8,45
CCCN1C(=O)C(O)(CC(=O)c2cccc(OC)c2)c2ccccc21 (stereo not given),92,28*,9,85,6,12
CCCS(=O)(=O)N1CCN(C(=O)COc2ccc(OC)cc2)CC1,101,88,101,97,5,98
COc1cc(C(=O)OCCN2CCCCC2)ccc1O,.,.,83,.,.,75
c1ccc(-n2cnc3cc(NCc4cccs4)ccc32)cc1,61,23*,16,73,4,13
Cc1ccc(N2CC(C(=O)Nc3nccs3)CC2=O)cc1Cl (stereo not given),29*,87,51,17*,-4,62
Cc1ccc(-n2ncc(C(=O)N3CCc4ccccc4C3)c2NC(=O)c2ccco2)cc1C,103,26*,93,87,5,85
O=C(NC1CC1)c1cccc(Nc2ccc(-c3ccc4c(c3)OCCO4)nn2)c1,83,32*,51,73,2,56
Cc1ccc(CNCc2cc3c(C(C)(C)C)nn(-c4ccccc4)c3[nH]c2=O)cc1,65,1.9*,5,67,6,3.7*
CCc1nnc(N2C(=O)c3cccc4cccc(c34)C2=O)s1,97,74,92,82,6,86
O=C(CSc1ccccc1C(=O)NCc1ccccc1)NC12CC3CC(CC(C3)C1)C2,.,.,67,.,.,84
COC(=O)c1ccc(C)c(NS(=O)(=O)c2ccc(C)c([N+](=O)[O-])c2)c1,.,.,81,.,.,102
Cc1nc(NCc2ccc3c(c2)OCO3)c2nnn(Cc3ccccc3)c2n1,47*,53,14,50,5,20
COc1c(Br)cc(Br)cc1/C=N/n1c(C)nnc1C,71,25*,37,59,7,27
COc1cccc(-n2c(SCC(=O)Nc3cc(C)on3)nc3c([nH]c4ccccc43)c2=O)c1,78,92,79,79,7,75
O=C(Cn1nnc(-c2ccccc2NC(=O)c2ccco2)n1)Nc1ccccc1,78,23*,74,46,3,58
Cc1ccc(C(=O)Nc2ncc(Cc3ccc(F)cc3)s2)o1,92,89,88,30*,-1,89
CCOC(=O)Nc1sc2c(c1C(=O)OCC)CCC2,104,97,98,107,5,89
O=c1c(Cl)c(NCCCO)cnn1-c1nc2ccccc2[nH]1,26*,0.6*,2.0*,63,2,1.3*
Cc1cc(NC(=O)c2cncc(Br)c2)n(-c2ccccn2)n1,99,37*,85,85,1,103
Cc1ccc(N2C(=O)[C@@H]3C(C(=O)CCN4C(=O)c5ccccc5C4=O)=NN[C@@H]3C2=O)cc1,.,.,96,.,.,97
Cc1cc(NCC2CCCO2)n2c(nc3ccccc32)c1C#N (stereo not given),102,65,90,88,12,106
SMILES,Lung fibro prol,H69AR inhibit,HCT116 PTEN-null,HUVEC inhibit,Calb biofilm kill,HCT116 bCat-KO
Cc1ccc(Cl)cc1N1CCN(Cc2nc3c(c(=O)[nH]c(=O)n3C)n2CCc2ccccc2)CC1,18*,4.3*,17,37,2,11
FC(F)C(F)(F)C(F)(F)C(F)(F)c1cc(-c2ccccc2)n[nH]1,82,30*,78,14*,4,81
O=C(COC(=O)Cc1c(Cl)cccc1Cl)Nc1ccc(OC(F)(F)F)cc1,.,.,91,.,.,91
N#Cc1cc(C(=O)c2cc(Br)ccc2O)cn(C2CCCCC2)c1=O,93,13*,44,98,-3,49
O=C(Oc1c(Br)cc(C(=S)N2CCOCC2)cc1Br)c1ccc(Cl)cc1,.,.,60,.,.,55
O=C(/C(=C/O)N=Nc1ccc(Cl)cc1)c1ccncc1,.,.,0.8*,.,.,0.6*
CCOc1cc(CNc2ccccc2SC)ccc1O,.,.,91,.,.,95
COC(=O)/C(=N/Nc1ccccc1C)N1CCCc2ccccc21,.,.,74,.,.,61
COC(=O)c1ccc2c(=O)n(CCN3CCOCC3)c(=S)[nH]c2c1,98,100,107,85,7,107
CCOc1ccc2nc(Nc3nc(CSc4nnnn4-c4ccccc4)cc(=O)[nH]3)nc(C)c2c1,96,4.5*,63,53,-3,70
O=C(O)COc1ccc(/C=N/n2cnc3scc(-c4cccs4)c3c2=O)cc1,.,.,108,.,.,98
O=[N+]([O-])c1ccc(NCCCNS(=O)(=O)c2ccccc2)c(Cl)c1,.,.,79,.,.,91
CC1=NN(c2ccc(C)cc2)C(=O)/C1=C\C=C\c1ccccc1,.,.,3.0*,.,.,3.1*
O=C(Nc1cccc(Cl)c1)Nc1cccc(Cl)c1,95,85,70,82,9,86
O=C(/C=C/c1c[nH]c2ccccc12)c1cccc2ccccc12,.,.,32,.,.,48
CCOC(=O)c1ccc(Nc2nc(C(=O)OCC)nc3ccccc23)cc1,103,38*,98,70,8,92
COc1cccc(C2=CC(c3cccs3)n3nnnc3N2)c1 (stereo not given),62,15*,20,55,8,26
CCOC(=O)C(C)Sc1nc(-c2ccc(OC)cc2)nc2c1c(=O)n(C)c(=O)n2C (stereo not given),82,41,.,60,-5,.
COc1ccccc1NC(=S)NC(=O)/C=C/c1ccco1,.,.,82,.,.,95
CC(=O)N(Cc1ccc(F)cc1)C1=C(NCCc2ccccc2)C(=O)c2ccccc2C1=O,1.8*,1.2*,2.3*,4.3*,2,1.9*
CCCn1c(N2CCN(C(=O)N3CCCCC3)CC2)nc2ccccc21,102,83,98,114,2,95
Cc1cc(C)n(Cc2ccc(NC(=O)c3nn(C)cc3[N+](=O)[O-])cc2)n1,.,.,1.8*,.,.,5.3*
CC1CC(C)CN(C(=O)c2ccc3c(=O)n(Cc4ccc5c(c4)OCO5)c(=S)[nH]c3c2)C1 (stereo not given),92,83,77,73,5,79
COC(=O)CS(=O)(=O)c1nnc([C@H](Cc2ccccc2)NC(=O)OC(C)(C)C)o1,0.9*,0.3*,91,80,-4,98
Cc1ccc(S(=O)(=O)N2CCN(C(C)C(=O)Nc3ccccc3-c3ccccc3)CC2)cc1 (stereo not given),.,.,84,.,.,80
c1ccc(-c2nc3nonc3nc2-c2ccccc2)cc1,17*,1.9*,2.4*,52,9,2.3*
CC1CCCN(S(=O)(=O)c2ccc(S(=O)(=O)N3CCCN(Cc4ccccc4)C3)cc2)C1 (stereo not given),85,31*,.,41,-2,.

# Screening data deposited in PubChem BioAssay by several laboratories.
